Reference: ChEMBL document CHEMBL3407460, “Synthesis of novel thiazole-based 8,9-dihydro-7H-pyrimido[4,5-b][1,4]diazepines as potential antitumor and antifungal agents” (2015)
Values after ≈ are worked out from the molar mass of the structure shown.

Assays:
Type in all cases: functional
Candida albicans [1] = test: Antifungal activity against Candida albicans ATCC 10231 assessed as growth inhibition at 7.81 ug/ml after 48 hrs by broth microdilution method; settings: ATCC 10231, 48 h
Outline: (§1)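 CLSI M27-A3 broth microdilution in RPMI-1640. Compound stocks were made in DMSO (final at most 1%) and tested at final levels of 250 to 0.98. Inoculum was 1–5 × 10^3 CFU/mL, incubated 48 h at 30 °C in a moist, dark chamber. Growth and sterility control wells were included.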

Cryptococcus neoformans [2] = test: Antifungal activity against Cryptococcus neoformans IM 972724 clinical isolate after 48 hrs by broth microdilution method; settings: IM 972724, 48 h
Outline: (§2)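 Clinical isolates from the Malbrán Institute were grown on Sabouraud-chloramphenicol agar for 48 h at 30 °C, kept on Sabouraud-dextrose agar and subcultured every 15 days. M27-A3 RPMI-1640 microdilution used 1–5 × 10^3 CFU/mL, 48 h at 30 °C, OD405 read, triplicate. Endpoints MIC100, MIC80 and MIC50 were taken from % inhibition dose-response curves.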

Cryptococcus neoformans [3] = test: Antifungal activity against Cryptococcus neoformans ATCC 32264 assessed as growth inhibition at 250 ug/ml after 48 hrs by broth microdilution method; settings: ATCC 32264, 48 h; outline: as §1
Cryptococcus neoformans [4] = test: Antifungal activity against Cryptococcus neoformans IM 972751 clinical isolate after 48 hrs by broth microdilution method; settings: IM 972751, 48 h; outline: as §2
Candida albicans [5] = test: Antifungal activity against Candida albicans ATCC 10231 assessed as growth inhibition at 15.62 ug/ml after 48 hrs by broth microdilution method; settings: ATCC 10231, 48 h; outline: as §1
Cryptococcus neoformans [6] = test: Antifungal activity against Cryptococcus neoformans IM 983036 clinical isolate after 48 hrs by broth microdilution method; settings: IM 983036, 48 h; outline: as §2
Cryptococcus neoformans [7] = test: Antifungal activity against Cryptococcus neoformans ATCC 32264 assessed as growth inhibition at 7.81 ug/ml after 48 hrs by broth microdilution method; settings: ATCC 32264, 48 h; outline: as §1
Candida albicans [8] = test: Antifungal activity against Candida albicans ATCC 10231 assessed as growth inhibition at 3.9 ug/ml after 48 hrs by broth microdilution method; settings: ATCC 10231, 48 h; outline: as §1
Cryptococcus neoformans [9] = test: Antifungal activity against Cryptococcus neoformans IM 983040 clinical isolate after 48 hrs by broth microdilution method; settings: IM 983040, 48 h; outline: as §2
Cryptococcus neoformans [10] = test: Antifungal activity against Cryptococcus neoformans IM 00319 clinical isolate after 48 hrs by broth microdilution method; settings: IM 00319, 48 h
Outline: (§3)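 Clinical isolates from the Malbrán Institute were grown on Sabouraud-chloramphenicol agar for 48 h at 30 °C, kept on Sabouraud-dextrose agar and subcultured every 15 days. Endpoints MIC100, MIC80 and MIC50 were taken from % inhibition dose-response curves.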

Cryptococcus neoformans [11] = test: Antifungal activity against Cryptococcus neoformans IM 052470 clinical isolate after 48 hrs by broth microdilution method; settings: IM 052470, 48 h; outline: as §3
Cryptococcus neoformans [12] = test: Antifungal activity against Cryptococcus neoformans IM 961951 clinical isolate after 48 hrs by broth microdilution method; settings: IM 961951, 48 h; outline: as §2
Cryptococcus neoformans [13] = test: Antifungal activity against Cryptococcus neoformans ATCC 32264 after 48 hrs by broth microdilution method; settings: ATCC 32264, 48 h
Cryptococcus neoformans [14] = test: Antifungal activity against Cryptococcus neoformans IM 031706 clinical isolate after 48 hrs by broth microdilution method; settings: IM 031706, 48 h; outline: as §3
Candida albicans [15] = test: Antifungal activity against Candida albicans ATCC 10231 assessed as growth inhibition at 31.25 ug/ml after 48 hrs by broth microdilution method; settings: ATCC 10231, 48 h; outline: as §1
Cryptococcus neoformans [16] = test: Antifungal activity against Cryptococcus neoformans IM 031631 clinical isolate after 48 hrs by broth microdilution method; settings: IM 031631, 48 h; outline: as §2
Candida albicans [17] = test: Antifungal activity against Candida albicans ATCC 10231 assessed as growth inhibition at 250 ug/ml after 48 hrs by broth microdilution method; settings: ATCC 10231, 48 h; outline: as §1
Cryptococcus neoformans [18] = test: Antifungal activity against Cryptococcus neoformans ATCC 32264 assessed as growth inhibition at 3.9 ug/ml after 48 hrs by broth microdilution method; settings: ATCC 32264, 48 h; outline: as §1
Candida albicans [19] = test: Antifungal activity against Candida albicans ATCC 10231 assessed as growth inhibition at 125 ug/ml after 48 hrs by broth microdilution method; settings: ATCC 10231, 48 h; outline: as §1
Cryptococcus neoformans [20] = test: Antifungal activity against Cryptococcus neoformans IM 042074 clinical isolate after 48 hrs by broth microdilution method; settings: IM 042074, 48 h; outline: as §2
Cryptococcus neoformans [21] = test: Antifungal activity against Cryptococcus neoformans ATCC 32264 assessed as growth inhibition at 62.5 ug/ml after 48 hrs by broth microdilution method; settings: ATCC 32264, 48 h; outline: as §1
Cryptococcus neoformans [22] = test: Antifungal activity against Cryptococcus neoformans ATCC 32264 assessed as growth inhibition at 15.62 ug/ml after 48 hrs by broth microdilution method; settings: ATCC 32264, 48 h; outline: as §1
Candida albicans [23] = test: Antifungal activity against Candida albicans ATCC 10231 assessed as growth inhibition at 62.5 ug/ml after 48 hrs by broth microdilution method; settings: ATCC 10231, 48 h; outline: as §1
Cryptococcus neoformans [24] = test: Antifungal activity against Cryptococcus neoformans ATCC 32264 assessed as growth inhibition at 31.25 ug/ml after 48 hrs by broth microdilution method; settings: ATCC 32264, 48 h; outline: as §1
Cryptococcus neoformans [25] = test: Antifungal activity against Cryptococcus neoformans ATCC 32264 assessed as growth inhibition at 125 ug/ml after 48 hrs by broth microdilution method; settings: ATCC 32264, 48 h; outline: as §1

Q: What does the source list for Nc1nc(N)c2c(n1)NC(c1sc(Cl)nc1Cl)CC(c1ccc(Cl)cc1)=N2 (stereo not drawn)?
A: inhibition at 7.81 µg/mL (Candida albicans [1]): 48.3%; MFC (Cryptococcus neoformans [2]): 31.2 µg/mL (≈ 70.8 µM); MIC50 (Cryptococcus neoformans [2]): 7.8 µg/mL (≈ 17.7 µM); MIC80 (Cryptococcus neoformans [2]): 15.6 µg/mL (≈ 35.4 µM); MIC (Cryptococcus neoformans [2]; read-out: MIC100): 15.6 µg/mL (≈ 35.4 µM); inhibition at 250 µg/mL (Cryptococcus neoformans [3]): 78.7%; MFC (Cryptococcus neoformans [4]): 62.5 µg/mL (≈ 142 µM); MIC50 (Cryptococcus neoformans [4]): 31.2 µg/mL (≈ 70.8 µM); MIC80 (Cryptococcus neoformans [4]): 31.2 µg/mL (≈ 70.8 µM); MIC (Cryptococcus neoformans [4]; read-out: MIC100): 62.5 µg/mL (≈ 142 µM); inhibition at 15.62 µg/mL (Candida albicans [5]): 100%; MFC (Cryptococcus neoformans [6]): 31.2 µg/mL (≈ 70.8 µM); MIC50 (Cryptococcus neoformans [6]): 15.6 µg/mL (≈ 35.4 µM); MIC80 (Cryptococcus neoformans [6]): 15.6 µg/mL (≈ 35.4 µM); MIC (Cryptococcus neoformans [6]; read-out: MIC100): 31.2 µg/mL (≈ 70.8 µM); inhibition at 7.81 µg/mL (Cryptococcus neoformans [7]): 3.56%; inhibition at 3.9 µg/mL (Candida albicans [8]): 22.2%; MFC (Cryptococcus neoformans [9]): 62.5 µg/mL (≈ 142 µM); MIC50 (Cryptococcus neoformans [9]): 31.2 µg/mL (≈ 70.8 µM); MIC80 (Cryptococcus neoformans [9]): 31.2 µg/mL (≈ 70.8 µM); MIC (Cryptococcus neoformans [9]; read-out: MIC100): 31.2 µg/mL (≈ 70.8 µM); MFC (Cryptococcus neoformans [10]): 31.2 µg/mL (≈ 70.8 µM); MIC50 (Cryptococcus neoformans [10]): 7.8 µg/mL (≈ 17.7 µM); MIC80 (Cryptococcus neoformans [10]): 15.6 µg/mL (≈ 35.4 µM); MIC (Cryptococcus neoformans [10]; read-out: MIC100): 15.6 µg/mL (≈ 35.4 µM); MFC (Cryptococcus neoformans [11]): 62.5 µg/mL (≈ 142 µM); MIC50 (Cryptococcus neoformans [11]): 15.6 µg/mL (≈ 35.4 µM); MIC80 (Cryptococcus neoformans [11]): 31.2 µg/mL (≈ 70.9 µM); MIC (Cryptococcus neoformans [11]; read-out: MIC100): 62.5 µg/mL (≈ 142 µM); MFC (Cryptococcus neoformans [12]): 62.5 µg/mL (≈ 142 µM); MIC50 (Cryptococcus neoformans [12]): 7.8 µg/mL (≈ 17.7 µM); MIC80 (Cryptococcus neoformans [12]): 15.6 µg/mL (≈ 35.4 µM); MIC (Cryptococcus neoformans [12]; read-out: MIC100): 15.6 µg/mL (≈ 35.4 µM); MFC (Cryptococcus neoformans [13]): 31.2 µg/mL (≈ 70.8 µM); MIC50 (Cryptococcus neoformans [13]): 7.8 µg/mL (≈ 17.7 µM); MIC80 (Cryptococcus neoformans [13]): 15.6 µg/mL (≈ 35.4 µM); MIC (Cryptococcus neoformans [13]; read-out: MIC100): 15.6 µg/mL (≈ 35.4 µM); MFC (Cryptococcus neoformans [14]): 62.5 µg/mL (≈ 142 µM); MIC50 (Cryptococcus neoformans [14]): 7.8 µg/mL (≈ 17.7 µM); MIC80 (Cryptococcus neoformans [14]): 31.2 µg/mL (≈ 70.8 µM); MIC (Cryptococcus neoformans [14]; read-out: MIC100): 62.5 µg/mL (≈ 142 µM); inhibition at 31.25 µg/mL (Candida albicans [15]): 100%; MFC (Cryptococcus neoformans [16]): 62.5 µg/mL (≈ 142 µM); MIC50 (Cryptococcus neoformans [16]): 7.8 µg/mL (≈ 17.7 µM); MIC80 (Cryptococcus neoformans [16]): 15.6 µg/mL (≈ 35.4 µM); MIC (Cryptococcus neoformans [16]; read-out: MIC100): 31.2 µg/mL (≈ 70.8 µM); inhibition at 250 µg/mL (Candida albicans [17]): 100%; inhibition at 3.9 µg/mL (Cryptococcus neoformans [18]): 0%; inhibition at 125 µg/mL (Candida albicans [19]): 100%; MFC (Cryptococcus neoformans [20]): 62.5 µg/mL (≈ 142 µM); MIC50 (Cryptococcus neoformans [20]): 15.6 µg/mL (≈ 35.4 µM); MIC80 (Cryptococcus neoformans [20]): 31.2 µg/mL (≈ 70.8 µM); MIC (Cryptococcus neoformans [20]; read-out: MIC100): 31.2 µg/mL (≈ 70.8 µM); inhibition at 62.5 µg/mL (Cryptococcus neoformans [21]): 40.5%; inhibition at 15.62 µg/mL (Cryptococcus neoformans [22]): 13.1%; inhibition at 62.5 µg/mL (Candida albicans [23]): 100%; inhibition at 31.25 µg/mL (Cryptococcus neoformans [24]): 30.5%; inhibition at 125 µg/mL (Cryptococcus neoformans [25]): 58.2%
